According to ChEMBL document CHEMBL1140214, “Antitumor activity of new substituted 3-(5-imidazo[2,1-b]thiazolylmethylene)-2-indolinones and 3-(5-imidazo[2,1-b]thiadiazolylmethylene)-2-indolinones: selectivity against colon tumor cells and effect on cell cycle-related events” (2008):

Assays:
[1] = test system: Melanoma cell; assay: Antitumor activity against human Melanoma cells after 48 hrs by SRB assay; assay type: functional; conditions: for TGI: read-out: pTGI (converted)
Method in brief: (§1)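 NCI 60-cell panel two-stage screen: a single-dose pass at 10^-5 M, then five-dose testing for active compounds. Compounds were dissolved in DMSO and tested at five 10-fold dilutions, the highest 10^-4 M (10^-3 M in some cases). Results are given as the negative log molar concentration at three end points: pGI50, pTGI (total growth inhibition) and pLC50. Means are panel-subtype averages.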

[2] = Antitumor activity against human CNS cancer cells after 48 hrs by SRB assay; assay type: functional, Cancer cell lines; conditions: for TGI: read-out: pTGI (converted); method in brief: as §1
[3] = Antitumor activity against human ovarian cancer cells after 48 hrs by SRB assay; assay type: functional, Cancer cell lines; conditions: for GI50 / TGI: Homo sapiens, Cancer cell lines, 48 h; for TGI: read-out: pTGI (converted); method in brief: as §1
[4] = Antitumor activity against human renal cancer cells after 48 hrs by SRB assay; assay type: functional, Cancer cell lines; conditions: for TGI: read-out: pTGI (converted); method in brief: as §1
[5] = test system: Leukemia cell; assay: Antitumor activity against human Leukemia cells after 48 hrs by SRB assay; assay type: functional; conditions: for GI50 / TGI: Homo sapiens, Leukemia cell, 48 h; for TGI: read-out: pTGI (converted); method in brief: as §1
[6] = Antitumor activity against human Breast cancer cells after 48 hrs by SRB assay; assay type: functional, Cancer cell lines; conditions: for GI50 / TGI: Homo sapiens, Cancer cell lines, 48 h; for TGI: read-out: pTGI (converted); method in brief: as §1
[7] = test system: NSCLC; assay: Antitumor activity against human NSCLC cells after 48 hrs by SRB assay; assay type: functional; conditions: for GI50 / TGI: Homo sapiens, NSCLC, 48 h; for TGI: read-out: pTGI (converted); method in brief: as §1
[8] = Antitumor activity against human Colon cancer cells after 48 hrs by SRB assay; assay type: functional, Cancer cell lines; conditions: for TGI: read-out: pTGI (converted); method in brief: as §1
[9] = Antitumor activity against human prostate cancer cells after 48 hrs by SRB assay; assay type: functional, Cancer cell lines; conditions: for GI50 / TGI: Homo sapiens, Cancer cell lines, 48 h; for TGI: read-out: pTGI (converted); method in brief: as §1
[10] = Homo sapiens, Melanoma cell, 48 h, read-out: pGI50 (converted)
[11] = Homo sapiens, Melanoma cell, 48 h
[12] = Homo sapiens, Cancer cell lines, 48 h
[13] = Homo sapiens, Cancer cell lines, 48 h, read-out: pGI50 (converted)

Compound	GI50 [1] [µM]	GI50 [1, 10] [µM]	GI50 [5] [µM]	TGI [1, 11] [µM]	GI50 [2] [µM]	GI50 [2, 13] [µM]	TGI [2, 12] [µM]	GI [3] [µM]	GI50 [3] [µM]	GI [4] [µM]	GI50 [4, 12] [µM]	GI [5] [µM]	GI [6] [µM]	GI50 [6] [µM]	GI [7] [µM]	GI50 [7] [µM]	GI [8] [µM]	GI50 [8, 12] [µM]	GI [9] [µM]	GI50 [9] [µM]	further results
Cc1cn2c(/C=C3/C(=O)N(C)c4ccc(Cl)cc43)c(C)nc2s1	5.5	5.5	1.45	63.1	3.16	3.16	28.8	3.8	3.8	6.03	6.03	1.45	6.76	6.76	7.94	7.94	2.69	2.69	1	1	LC50 [2, 12]: 79.4 µM; TGI [3]: 44.7 µM; TGI [4, 12]: 61.7 µM; TGI [5]: 11.7 µM; TGI [6]: 33.1 µM; TGI [7]: 41.7 µM; LC50 (50% lethal concentration) [8, 12]: 83.2 µM; TGI [8, 12]: 38 µM; TGI [9]: 4.37 µM
Cc1nn2c(/C=C3/C(=O)Nc4ccccc43)c(-c3ccc(Cl)cc3)nc2s1	19.95	20	17.8	35.5	3.24	3.24	16.6	25.7	25.7	17.78	17.8	17.78	16.98	17	19.05	19.1	18.62	18.6	12.3	12.3	CC50 ([1]; Homo sapiens, Melanoma cell, 48 h, read-out: pLC50 (the source's name) (converted)): 47.9 µM; LC50 [2, 12]: 38.9 µM; LC50 (concentration killing 50% of cells) [4, 12]: 46.8 µM; TGI [4, 12]: 33.1 µM; TGI [6]: 42.7 µM; TGI [7]: 45.7 µM; TGI [8, 12]: 44.7 µM; TGI [9]: 32.4 µM

Further lines, with some results ahead:

GI50 [1] [µM]	GI50 [1, 10] [µM]	GI50 [5] [µM]	Compound	TGI [1, 11] [µM]	GI50 [2] [µM]	GI50 [2, 13] [µM]	TGI [2, 12] [µM]	GI [3] [µM]	GI50 [3] [µM]	GI [4] [µM]	GI50 [4, 12] [µM]	GI [5] [µM]	GI [6] [µM]	GI50 [6] [µM]	GI [7] [µM]	GI50 [7] [µM]	GI [8] [µM]	GI50 [8, 12] [µM]	GI [9] [µM]	GI50 [9] [µM]	further results
45.71	45.7	16.2	Cc1nn2c(/C=C3/C(=O)Nc4ccccc43)c(C)nc2s1	–	48.98	49	–	50.12	50.1	61.66	61.7	16.22	22.91	22.9	38.9	38.9	9.33	9.33	47.86	47.9	–
6.31	6.31	4.57	Cc1cn2c(/C=C3/C(=O)Nc4ccc(F)cc43)c(C)nc2s1	35.5	6.03	6.03	33.1	7.24	7.24	11.48	11.5	4.57	4.47	4.47	8.13	8.13	2.4	2.4	9.55	9.55	TGI [3]: 44.7 µM; TGI [4, 12]: 40.7 µM; TGI [5]: 23.4 µM; TGI [6]: 23.4 µM; TGI [7]: 42.7 µM; TGI [8, 12]: 40.7 µM; TGI [9]: 40.7 µM
41.69	41.7	14.1	Cc1nn2c(/C=C3/C(=O)Nc4ccc(Cl)cc43)c(C)nc2s1	97.7	29.51	29.5	97.7	52.48	52.5	56.23	56.2	14.13	28.18	28.2	53.7	53.7	14.13	14.1	43.65	43.7	TGI [5]: 81.3 µM; TGI [6]: 83.2 µM; TGI [7]: 89.1 µM
